Source: ChEMBL document CHEMBL2417369, “Synthesis and evaluation of heteroaryl substituted diazaspirocycles as scaffolds to probe the ATP-binding site of protein kinases” (Bioorg Med Chem, 2013)

Key:
[1] = biological target: Tyrosine-protein kinase Lyn (Homo sapiens, UniProt P07948); test: Inhibition of LYN (unknown origin) at 30 uM by microfluidic mobility shift assay relative to control
Method in brief: (§1)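 Single-point screen in a 24-enzyme kinase panel using a microfluidic assay. Each compound was tested at […] with ATP at roughly the Km for each enzyme. The pan-AGC inhibitor H-89 served as an internal control on every plate.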

[2] = biological target: Insulin receptor (Homo sapiens) (UniProt P06213); test: Inhibition of INSR (unknown origin) at 30 uM by microfluidic mobility shift assay relative to control; method in brief: as §1
Insulin receptor (Homo sapiens), sequence (P06213 28-758 limits assumed): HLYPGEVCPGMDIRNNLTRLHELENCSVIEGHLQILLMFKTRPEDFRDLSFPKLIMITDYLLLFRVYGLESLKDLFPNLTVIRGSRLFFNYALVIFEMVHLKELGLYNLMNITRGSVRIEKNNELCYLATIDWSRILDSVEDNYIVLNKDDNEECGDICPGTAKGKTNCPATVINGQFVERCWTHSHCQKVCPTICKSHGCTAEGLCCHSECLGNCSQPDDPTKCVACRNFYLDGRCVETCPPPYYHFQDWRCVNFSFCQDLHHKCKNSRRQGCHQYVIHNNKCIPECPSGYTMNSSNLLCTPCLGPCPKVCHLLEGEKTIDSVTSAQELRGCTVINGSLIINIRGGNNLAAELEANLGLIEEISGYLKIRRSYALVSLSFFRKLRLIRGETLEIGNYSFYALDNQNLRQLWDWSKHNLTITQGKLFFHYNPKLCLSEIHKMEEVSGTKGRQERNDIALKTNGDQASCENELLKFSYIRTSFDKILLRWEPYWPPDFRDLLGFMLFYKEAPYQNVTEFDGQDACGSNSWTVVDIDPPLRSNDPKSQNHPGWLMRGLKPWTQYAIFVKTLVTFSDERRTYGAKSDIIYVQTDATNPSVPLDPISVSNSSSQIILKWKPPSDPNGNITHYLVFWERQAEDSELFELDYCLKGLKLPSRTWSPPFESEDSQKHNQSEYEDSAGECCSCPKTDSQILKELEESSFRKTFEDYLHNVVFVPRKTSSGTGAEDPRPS
Insulin receptor (Homo sapiens), sequence (P06213 763-1382 limits assumed): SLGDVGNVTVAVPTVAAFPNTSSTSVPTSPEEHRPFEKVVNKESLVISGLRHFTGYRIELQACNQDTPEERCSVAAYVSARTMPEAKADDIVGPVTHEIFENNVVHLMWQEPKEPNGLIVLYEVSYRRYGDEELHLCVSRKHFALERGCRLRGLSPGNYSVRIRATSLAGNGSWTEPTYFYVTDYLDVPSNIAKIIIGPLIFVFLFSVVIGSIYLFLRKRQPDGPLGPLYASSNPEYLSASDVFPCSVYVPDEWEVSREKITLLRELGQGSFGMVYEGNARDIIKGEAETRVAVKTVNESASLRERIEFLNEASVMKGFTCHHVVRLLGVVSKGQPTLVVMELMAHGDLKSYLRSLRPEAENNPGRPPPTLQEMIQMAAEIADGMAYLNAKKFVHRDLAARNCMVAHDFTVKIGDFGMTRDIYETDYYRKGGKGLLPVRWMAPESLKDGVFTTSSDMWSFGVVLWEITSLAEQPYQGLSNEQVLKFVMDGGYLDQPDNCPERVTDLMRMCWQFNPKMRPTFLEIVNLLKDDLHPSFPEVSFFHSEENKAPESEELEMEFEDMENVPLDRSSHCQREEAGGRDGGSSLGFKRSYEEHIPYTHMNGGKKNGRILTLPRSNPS

[3] = biological target: Mitogen-activated protein kinase 14 (Homo sapiens) (UniProt Q16539); test: Inhibition of p38alpha (unknown origin) at 30 uM by microfluidic mobility shift assay relative to control; method in brief: as §1
Mitogen-activated protein kinase 14 (Homo sapiens), sequence (Q16539 whole entry): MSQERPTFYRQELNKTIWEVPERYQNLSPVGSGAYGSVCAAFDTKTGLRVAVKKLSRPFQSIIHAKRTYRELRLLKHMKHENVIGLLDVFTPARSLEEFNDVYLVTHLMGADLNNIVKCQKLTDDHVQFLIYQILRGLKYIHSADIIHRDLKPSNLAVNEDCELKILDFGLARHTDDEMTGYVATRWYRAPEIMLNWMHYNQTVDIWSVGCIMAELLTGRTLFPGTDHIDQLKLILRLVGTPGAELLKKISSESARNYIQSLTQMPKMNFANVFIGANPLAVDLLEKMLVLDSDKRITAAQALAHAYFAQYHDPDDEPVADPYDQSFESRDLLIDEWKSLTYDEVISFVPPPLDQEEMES

[4] = biological target: Serine/threonine-protein kinase Chk2 (Homo sapiens, UniProt O96017); test: Inhibition of CHK2 (unknown origin) at 30 uM by microfluidic mobility shift assay relative to control; method in brief: as §1
[5] = biological target: T1, Serine/threonine-protein kinase Chk1 (Homo sapiens) (UniProt O14757); test: Inhibition of CHK1 (unknown origin) at 30 uM by microfluidic mobility shift assay relative to control; method in brief: as §1
T1 sequence (whole entry): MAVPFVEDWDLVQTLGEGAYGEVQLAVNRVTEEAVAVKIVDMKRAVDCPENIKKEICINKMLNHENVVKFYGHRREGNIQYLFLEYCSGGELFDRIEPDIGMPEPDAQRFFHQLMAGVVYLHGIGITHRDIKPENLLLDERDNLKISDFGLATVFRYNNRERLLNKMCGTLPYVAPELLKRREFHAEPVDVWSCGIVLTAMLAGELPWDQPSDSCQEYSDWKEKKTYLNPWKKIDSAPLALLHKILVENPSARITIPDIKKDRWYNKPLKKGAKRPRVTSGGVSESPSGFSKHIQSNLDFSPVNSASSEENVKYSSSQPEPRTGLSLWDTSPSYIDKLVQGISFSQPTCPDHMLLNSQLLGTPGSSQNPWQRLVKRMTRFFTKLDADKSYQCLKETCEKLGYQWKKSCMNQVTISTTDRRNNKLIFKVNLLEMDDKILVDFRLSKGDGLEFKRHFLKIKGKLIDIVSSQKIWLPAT

[6] = biological target: T2, Serine/threonine-protein kinase D2 (Homo sapiens) (UniProt Q9BZL6); test: Inhibition of PKD2 (unknown origin) at 30 uM by microfluidic mobility shift assay relative to control; method in brief: as §1
T2 sequence (whole entry): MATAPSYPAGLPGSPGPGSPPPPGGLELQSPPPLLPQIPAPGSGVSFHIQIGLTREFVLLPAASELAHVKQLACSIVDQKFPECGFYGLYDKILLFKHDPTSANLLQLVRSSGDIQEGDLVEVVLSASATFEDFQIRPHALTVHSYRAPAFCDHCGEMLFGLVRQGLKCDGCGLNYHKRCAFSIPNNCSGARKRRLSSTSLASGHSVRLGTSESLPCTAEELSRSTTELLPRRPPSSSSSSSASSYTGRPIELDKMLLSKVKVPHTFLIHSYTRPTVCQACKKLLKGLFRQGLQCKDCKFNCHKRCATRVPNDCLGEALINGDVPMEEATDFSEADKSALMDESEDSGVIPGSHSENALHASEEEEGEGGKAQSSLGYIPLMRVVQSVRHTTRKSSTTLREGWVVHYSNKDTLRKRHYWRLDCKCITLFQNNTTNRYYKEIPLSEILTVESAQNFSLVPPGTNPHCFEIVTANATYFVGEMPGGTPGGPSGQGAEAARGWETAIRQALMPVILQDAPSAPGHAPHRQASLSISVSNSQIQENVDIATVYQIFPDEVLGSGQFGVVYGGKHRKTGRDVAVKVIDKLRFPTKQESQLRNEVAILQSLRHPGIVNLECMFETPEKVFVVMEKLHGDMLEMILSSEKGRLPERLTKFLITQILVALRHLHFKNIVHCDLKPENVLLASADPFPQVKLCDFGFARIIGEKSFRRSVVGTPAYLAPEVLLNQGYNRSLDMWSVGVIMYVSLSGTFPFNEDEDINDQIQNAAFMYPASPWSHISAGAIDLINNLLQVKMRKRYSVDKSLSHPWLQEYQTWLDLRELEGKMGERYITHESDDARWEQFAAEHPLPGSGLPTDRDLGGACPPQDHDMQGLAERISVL

[7] = biological target: Tyrosine-protein kinase Lck (Homo sapiens, UniProt P06239); test: Inhibition of LCK (unknown origin) at 30 uM by microfluidic mobility shift assay relative to control; method in brief: as §1
[8] = biological target: Tyrosine-protein kinase Fyn (Homo sapiens, UniProt P06241); test: Inhibition of FYN (unknown origin) at 30 uM by microfluidic mobility shift assay relative to control; method in brief: as §1
Tyrosine-protein kinase Fyn, sequence (P06241 2-537 limits assumed): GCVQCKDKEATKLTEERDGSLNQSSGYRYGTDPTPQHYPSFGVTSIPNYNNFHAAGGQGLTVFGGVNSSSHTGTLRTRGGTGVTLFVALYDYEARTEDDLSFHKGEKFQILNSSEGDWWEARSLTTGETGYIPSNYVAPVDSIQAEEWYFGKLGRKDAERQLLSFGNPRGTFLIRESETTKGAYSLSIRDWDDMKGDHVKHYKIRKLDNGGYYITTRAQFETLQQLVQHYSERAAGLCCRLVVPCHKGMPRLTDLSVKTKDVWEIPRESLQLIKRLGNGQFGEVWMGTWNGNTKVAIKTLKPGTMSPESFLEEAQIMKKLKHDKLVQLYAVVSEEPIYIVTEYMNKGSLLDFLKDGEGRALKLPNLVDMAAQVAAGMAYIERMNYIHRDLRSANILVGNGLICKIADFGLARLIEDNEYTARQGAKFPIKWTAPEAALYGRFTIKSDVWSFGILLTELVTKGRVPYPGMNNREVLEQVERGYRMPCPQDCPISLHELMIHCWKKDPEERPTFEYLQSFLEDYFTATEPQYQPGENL

[9] = biological target: Ribosomal protein S6 kinase alpha-1 (Homo sapiens, UniProt Q15418); test: Inhibition of RSK1 (unknown origin) at 30 uM by microfluidic mobility shift assay relative to control; method in brief: as §1
Ribosomal protein S6 kinase alpha-1, sequence (Q15418 whole entry): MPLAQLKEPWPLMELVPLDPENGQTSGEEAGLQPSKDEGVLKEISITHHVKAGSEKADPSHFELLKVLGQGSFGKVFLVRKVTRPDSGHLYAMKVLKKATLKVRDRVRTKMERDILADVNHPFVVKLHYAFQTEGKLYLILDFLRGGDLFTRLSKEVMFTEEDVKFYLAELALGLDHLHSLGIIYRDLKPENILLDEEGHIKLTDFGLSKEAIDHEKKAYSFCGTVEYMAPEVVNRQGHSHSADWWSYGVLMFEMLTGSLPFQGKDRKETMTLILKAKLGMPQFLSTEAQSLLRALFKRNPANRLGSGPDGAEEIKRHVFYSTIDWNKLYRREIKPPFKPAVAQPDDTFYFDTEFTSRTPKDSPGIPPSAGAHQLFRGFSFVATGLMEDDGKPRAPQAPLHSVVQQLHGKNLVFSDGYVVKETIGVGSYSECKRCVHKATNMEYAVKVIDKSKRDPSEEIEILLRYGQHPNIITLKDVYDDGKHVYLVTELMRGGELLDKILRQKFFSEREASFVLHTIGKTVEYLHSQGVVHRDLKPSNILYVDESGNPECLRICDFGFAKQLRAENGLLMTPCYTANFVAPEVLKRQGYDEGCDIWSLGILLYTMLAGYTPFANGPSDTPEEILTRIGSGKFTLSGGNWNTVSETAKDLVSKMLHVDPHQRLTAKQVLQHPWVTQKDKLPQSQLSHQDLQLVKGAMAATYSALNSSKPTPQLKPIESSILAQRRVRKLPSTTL

[10] = biological target: RAC-beta serine/threonine-protein kinase (Homo sapiens, UniProt P31751); test: Inhibition of AKT2 (unknown origin) at 30 uM by microfluidic mobility shift assay relative to control; method in brief: as §1
RAC-beta serine/threonine-protein kinase, sequence (P31751 whole entry): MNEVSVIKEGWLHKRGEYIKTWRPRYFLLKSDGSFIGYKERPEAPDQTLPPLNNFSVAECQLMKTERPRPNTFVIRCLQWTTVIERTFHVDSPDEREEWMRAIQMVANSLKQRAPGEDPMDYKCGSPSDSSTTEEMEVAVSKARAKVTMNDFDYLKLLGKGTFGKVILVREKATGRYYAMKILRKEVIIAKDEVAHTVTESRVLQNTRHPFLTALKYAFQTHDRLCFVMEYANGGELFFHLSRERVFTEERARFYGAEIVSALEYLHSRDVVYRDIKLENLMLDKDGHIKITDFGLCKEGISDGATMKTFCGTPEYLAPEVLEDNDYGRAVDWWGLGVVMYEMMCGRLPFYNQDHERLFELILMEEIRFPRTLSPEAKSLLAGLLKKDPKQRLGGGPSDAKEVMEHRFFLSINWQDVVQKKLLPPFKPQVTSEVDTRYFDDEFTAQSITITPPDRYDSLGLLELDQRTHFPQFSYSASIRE

[11] = biological target: T3, MAP kinase-activated protein kinase 5 (Homo sapiens) (UniProt Q8IW41); test: Inhibition of MAPKAPK5 (unknown origin) at 30 uM by microfluidic mobility shift assay relative to control; method in brief: as §1
T3 sequence (whole entry): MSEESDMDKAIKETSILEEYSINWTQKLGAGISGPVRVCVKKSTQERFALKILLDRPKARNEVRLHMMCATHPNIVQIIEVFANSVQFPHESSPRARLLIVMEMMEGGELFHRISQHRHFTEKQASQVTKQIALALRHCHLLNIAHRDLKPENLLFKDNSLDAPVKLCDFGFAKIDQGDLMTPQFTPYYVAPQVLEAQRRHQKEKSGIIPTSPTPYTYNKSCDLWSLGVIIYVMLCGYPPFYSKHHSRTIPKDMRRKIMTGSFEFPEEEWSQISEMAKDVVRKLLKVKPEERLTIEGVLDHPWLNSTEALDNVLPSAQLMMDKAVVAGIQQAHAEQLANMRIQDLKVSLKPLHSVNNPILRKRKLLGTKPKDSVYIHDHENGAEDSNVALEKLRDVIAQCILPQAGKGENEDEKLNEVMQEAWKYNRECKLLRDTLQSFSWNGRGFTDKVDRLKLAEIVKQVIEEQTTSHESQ

[12] = biological target: Tyrosine-protein kinase ABL1 (Homo sapiens, UniProt P00519); test: Inhibition of ABL (unknown origin) at 30 uM by microfluidic mobility shift assay relative to control; method in brief: as §1
Tyrosine-protein kinase ABL1, sequence (P00519 whole entry): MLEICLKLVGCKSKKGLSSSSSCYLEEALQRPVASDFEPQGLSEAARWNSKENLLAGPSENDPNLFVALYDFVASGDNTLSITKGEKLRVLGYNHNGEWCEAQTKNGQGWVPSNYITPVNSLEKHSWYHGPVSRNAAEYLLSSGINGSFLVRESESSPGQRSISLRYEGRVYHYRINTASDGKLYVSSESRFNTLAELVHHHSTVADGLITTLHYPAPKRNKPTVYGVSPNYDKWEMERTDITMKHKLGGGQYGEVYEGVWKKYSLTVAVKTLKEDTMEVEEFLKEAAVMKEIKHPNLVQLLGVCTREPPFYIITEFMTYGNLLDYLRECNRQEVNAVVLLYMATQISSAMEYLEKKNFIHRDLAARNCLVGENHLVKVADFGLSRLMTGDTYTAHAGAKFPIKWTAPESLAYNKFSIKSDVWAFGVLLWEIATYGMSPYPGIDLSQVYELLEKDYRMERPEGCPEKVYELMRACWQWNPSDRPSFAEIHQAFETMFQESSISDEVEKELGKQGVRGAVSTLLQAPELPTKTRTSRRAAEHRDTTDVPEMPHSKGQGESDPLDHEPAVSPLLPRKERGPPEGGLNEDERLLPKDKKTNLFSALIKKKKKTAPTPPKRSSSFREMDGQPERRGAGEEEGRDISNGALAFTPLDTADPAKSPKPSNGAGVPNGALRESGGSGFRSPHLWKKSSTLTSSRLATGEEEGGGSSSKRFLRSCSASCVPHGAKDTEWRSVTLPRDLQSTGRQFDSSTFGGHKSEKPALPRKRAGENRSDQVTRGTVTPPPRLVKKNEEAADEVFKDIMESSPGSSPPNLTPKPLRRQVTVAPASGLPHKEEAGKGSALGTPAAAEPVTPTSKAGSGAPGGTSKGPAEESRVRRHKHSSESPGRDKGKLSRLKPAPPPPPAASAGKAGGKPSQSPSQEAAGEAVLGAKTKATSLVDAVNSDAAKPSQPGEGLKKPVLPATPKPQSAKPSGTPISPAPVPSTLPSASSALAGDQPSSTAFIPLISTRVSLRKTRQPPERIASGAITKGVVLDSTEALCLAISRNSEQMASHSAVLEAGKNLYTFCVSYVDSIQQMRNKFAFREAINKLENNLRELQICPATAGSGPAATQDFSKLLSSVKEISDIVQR

SMILES	inhibition [1] [%]	inhibition [2] [%]	inhibition [3] [%]	inhibition [4] [%]	inhibition [5] [%]	inhibition [6] [%]	inhibition [7] [%]	inhibition [8] [%]	inhibition [9] [%]	inhibition [10] [%]	inhibition [11] [%]	inhibition [12] [%]
c1nc(N2CCC3(CCCCC3)CC2)c2nc[nH]c2n1	21	8	6	25	17	5	35	33	45	6	6	20
CNC(=O)C1CCC2(CCN(c3ncnc4[nH]cnc34)CC2)NC1 (racemic)	26	16	16	34	70	35	31	8	42	41	21	23
c1ccc(CC2CCNC3(CCN(c4ncnc5[nH]cnc45)CC3)C2)cc1 (racemic)	53	0	10	98	84	84	60	28	90	98	8	16
c1nc(N2CCC3(CCCOC3)CC2)c2nc[nH]c2n1	34	2	3	28	26	17	37	36	46	6	9	33
OC1CCC2(CCN(c3ncnc4[nH]cnc34)CC2)NC1 (racemic)	26	4	3	53	71	48	21	18	67	59	30	25
O=S(=O)(c1cccc2cnccc12)N1CCC2(CCNC2)CC1	3	4	9	59	46	19	10	1	33	17	18	0
c1nc(N2CCCC3(CCCNC3)C2)c2nc[nH]c2n1 (stereo unspecified)	2	4	5	26	37	7	7	8	39	37	8	5
c1ccc(C2CCC3(CCN(c4ncnc5[nH]cnc45)CC3)NC2)cc1 (stereo unspecified)	44	31	10	44	69	33	62	18	64	41	23	51
